Bioassay records as filed in PubChem BioAssay.
BB579 growth dn: growth inhibitors of yeast BB579 in restrictive medium, primary screen, yeast lifespan-shortening project, S. cerevisiae; OD615, 48 h; inhibition, % at 10 µM; actives 0.51% (n = 140,000);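 active means inhibition above a set limit, 3 SD over the mean compound inhibition, cut at about 44% in these data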
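Test system: DeaD yeast strain BB579 / Buffer or medium: restrictive glucose-based CSMM-D medium / Doses: single 10 µM dose / Schedule: 4 h cell preincubation, 48 h compound exposure, 30 °C humidified / Technique: culture absorbance at 615 nm / Controls: amphotericin B positive control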
Insulin prom inh: inhibitors of insulin promoter-driven GFP, primary screen, imaging, TRM-6 cells, eGFP reporter, cell count | reporter expression induced with tamoxifen | inhibition, % at 2 µM | actives 0.9% (n = 130,000);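 active means inhibition above the mean plus 3 SD, with well images judged a real hit on visual review, cut at about 60% in these data, passing the limit was not always enough; inconclusive means inhibition over the cutoff but images rejected on review; inactive means inhibition not above the cutoff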
RAM network inh: inhibitors of the yeast RAM network, primary screen, dse1pr::URA3 reporter, 5-FOA selection | AID 868, 2007 | S. cerevisiae dse1pr::URA3 reporter, 5-FOA growth OD615, 2 d; analog-sensitive cbk1-as2 kinase mutant strain | inhibition, % at 50 µM | actives 1.8% (n = 190,000);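 active means inhibition above a set limit, 3 SD over mean compound inhibition, cut at about 8.4% in these data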;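 further: 0% = DMSO-only wells with no growth and 100% = 10 µM 1-NA-PP1 full growth; inhibition rescues growth on 5-FOA so higher OD means more RAM inhibition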
Ins promoter up: insulin promoter activators in MIN6 cells, imaging, high-content screening, mouse beta cells | MIN6 insulin promoter-GFP reporter; stronger effect = higher value | z-score at 5 µM | actives 0.3% (n = 190,000) | AID 1625, 2009;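 active means z-score above 3 at 5 µM with at least 500 cells counted in the well; inconclusive means wells under 500 cells, flagged as cytotoxic or low count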
Yeast lifespan up: compounds extending yeast replicative lifespan, primary screen, S. cerevisiae, OD615 | S. cerevisiae growth with nicotinamide; deaD strain in restrictive glucose medium | inhibition of the nicotinamide effect, % at 10 µM | actives 0.68% (n = 130,000) | AID 775, 2007;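 active means inhibition above a set limit, placed 3 SD over the median of all compounds, cut at about 26% in these data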;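 further: 0% = nicotinamide-treated wells and 100% = cells grown without nicotinamide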
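Material: Modified budding yeast, DeaD strain | Medium: Restrictive glucose medium | Probe or stimulus: 1.5 mM nicotinamide | Dosing: Single dose 10 µM compound, 0.25% DMSO | Times: 48 h at 30 °C | Technique: OD615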
RAM efflux-def: 5-FOA growth of efflux-deficient control yeast, dose response, counter-screen for RAM network inhibitor project, S. cerevisiae, OD615; shares compounds with RAM network inh; S. cerevisiae efflux-deficient reporter strain, 5-FOA growth OD615, 2 days; max inhibition, %; 1,200 tested, under 10 active; call rule not given here;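 further: plate controls were vehicle for no effect and reference inhibitor for full effect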
* = called active by the depositor; ? = inconclusive; · = no result shown. A selection: hits, their analogues and other compounds. The true share with any hit is near 3.1%.

SMILES | BB579 growth dn | Insulin prom inh | RAM network inh | Ins promoter up | Yeast lifespan up | others
O=C1CC(c2ccccc2)CC(O)=C1C=NCCN1CCN(C(=O)Cc2ccccc2)CC1 (stereo not drawn) | -60 | -33 | 0 | 0.15 | 82*
CC1(C)C[C@H]2C=C(C=O)[C@]3(C=O)C[C@]3(C)[C@H]2C1 | 100* | -277 | -2 | ? | -12
Cc1ccc[n+](CC(O)Cn2c3ccccc3c3ccccc32)c1 (stereo not drawn) | -1 | -106 | 2 | 0.57 | 0
CC1CCN(C(=O)CCl)CC1 | -46 | 38 | 2 | 0.96 | 7
OCc1cnc[nH]1 | -28 | 33 | 2 | · | 6
Cc1ccc(/C=C2\C(=O)NC(=O)N(CCc3ccc(F)cc3)C2=O)o1 | -37 | 26 | 7 | -0.62 | 39*
C/C(=N\N1CCCCCC1)c1c(O)n(-c2ccccc2C)c(=O)[nH]c1=O | · | · | · | -0.49 | ·
C=CCN1C(=O)/C(=C/c2ccc3c(c2)CCCN3CCC)C(=O)NC1=S | -20 | -21 | 5 | 0.68 | 18
CCOC(=O)c1c(-c2ccc(OC)cc2)oc2ccc(OC(=O)N(C)C)cc12 | -43 | · | 14* | 0.78 | -15 | RAM efflux-def=1
Cc1cc([P+](=O)O)c(C)n1-c1ccc(Br)cc1 | -37 | · | 4 | -0.89 | -18
CCOC(=O)c1ccc(N=Cc2c(O)n(-c3ccc(OC)cc3)c(=S)[nH]c2=O)cc1 | · | 17 | 4 | · | ·
Cc1ccc(N2C(=O)NC(=O)/C(=C/c3ccc(-c4ccc(C(=O)O)c(Cl)c4)o3)C2=O)cc1 | · | -20 | 11* | 1.1 | ·
N#CC1=C(N)Oc2c(c(=O)oc3ccccc23)C1c1cccnc1 (stereo not drawn) | -14 | 19 | -1 | 0.42 | -5
CC12CCC3C(CC=C4CC5(CCC43C)OCCO5)C1CCC2=O (stereo not drawn) | · | -5 | 1 | 0.06 | ·
O=C1NC(=S)N(C2CC2)C(=O)/C1=C/c1ccc2c(c1)CCN2CCCCl | -15 | 12 | 3 | 0.08 | 27*
CCCCn1c(=O)c(C(=O)NCc2ccncc2)c(O)c2ccccc21 | 46* | -24 | 0 | 0.78 | -11
CCn1cc(C(=O)O)c(=O)c2ccc(C)nc21 | -18 | -9 | -1 | 1.6 | 64*
Cc1ccc(C2CC(=O)C(C=NCCN3CCN(C(=O)Cc4ccccc4)CC3)=C(O)C2)cc1 (stereo not drawn) | -34 | -112 | 3 | -0.3 | 47
c1ccc(-c2nc(N3CCOCC3)s[n+]2-c2ccccc2)cc1 | -44 | · | 1 | 0.19 | 2
COc1ccc2nc3oc(C(=O)N4CCC5(CC4)OCCO5)cc3cc2c1 | · | 67 | 1 | 0.16 | ·
Cc1c(C(c2ccc(F)cc2)c2c(O)c3ccccc3oc2=O)c(=O)n(-c2ccccc2)n1C (stereo not drawn) | -63 | -36 | 4 | -0.76 | 13
CCCCCCn1c(=O)c(C(=O)Nc2ccncc2)c(O)c2ccccc21 | · | · | · | -5.7 | ·
CCCCCn1c(=O)c(C(=O)Nc2cnccn2)c(O)c2ccccc21 | · | · | 12* | -5.7 | · | RAM efflux-def=2
Cc1ccc(N2C(=O)NC(=O)/C(=C\C=C\c3ccco3)C2=O)cc1C | -28 | -26 | 4 | 0.03 | 29*
O=C(c1cc2cc3ccc(Cl)cc3nc2o1)N1CCC2(CC1)OCCO2 | -21 | 84* | 5 | -0.1 | -9
SMILES | BB579 growth dn | Insulin prom inh | RAM network inh | Ins promoter up | Yeast lifespan up | others
COc1ccc(C(c2c(O)c3ccccc3oc2=O)c2c(C)n(C)n(-c3ccccc3)c2=O)cc1 (stereo not drawn) | -70 | 64* | 5 | -0.08 | 7
CN(C)c1ccc(/C=C/C=C2/C(=O)NC(=O)N(c3ccccc3)C2=O)cc1 | · | · | 26* | · | · | RAM efflux-def=12
C=CC[N+]1(C)C2CCC1CC(O)C2 (stereo not drawn) | · | · | 0 | 0.09 | ·
CCOc1cc(C2C(C#N)=C(N)Oc3c2c(=O)oc2ccccc32)ccc1OC(=O)c1cccs1 (stereo not drawn) | -24 | · | 8.9* | -0.16 | 5
CC(C)[C@H](CN(N=O)[C@@H](Cc1ccccc1)CN(C)N=O)N(CCc1ccccc1)N=O | · | · | 13* | -1.1 | · | RAM efflux-def=4
CCN1C(=O)/C(=C/c2ccc3c(c2)CCN3CCCCl)C(=O)NC1=S | -38 | 4 | 16* | 0.02 | 21 | RAM efflux-def=5
COc1ccc(C(=O)CN2CCOCC2)cc1F | 10 | 82* | 2 | 0.8 | -4
O=[N+]([O-])/C=C/c1c(OCc2ccccc2)ccc2ccccc12 | -50 | 43 | 13* | · | 14 | RAM efflux-def=5
CCOCCSc1nc2c(c(-c3cccs3)c1C#N)CC/C2=C/c1cccs1 | -5 | -19 | 12* | -0.44 | 7 | RAM efflux-def=3
CC(C)(C)N1C(=O)NC(=O)/C(=C\c2ccc3c(c2)CCN3CCCCl)C1=O | · | · | · | 0.4 | ·
NC(=O)c1cn(C2OC(CO)C(O)C2O)c2ncnc(N)c12 (stereo not drawn) | -30 | 64* | 1 | · | -1
COc1ccc(N=Cc2c(O)n(-c3ccc(C)cc3)c(=O)[nH]c2=O)cc1 | · | 83* | 7 | 0.24 | ·
Oc1ccc2c3c1O[C@H]1c4[nH]c5ccccc5c4C[C@@]4(O)C(C2)N(CC2CC2)CC[C@]314 | · | · | · | -0.2 | ·
O=C(COc1ccc(Cl)cc1)N(c1ccc(Cl)cc1)C1CN2CCC1CC2 (stereo not drawn) | · | · | · | -0.41 | ·
CCCC1COC(Cn2cncn2)(c2ccc(Cl)cc2Cl)O1 (stereo not drawn) | 94* | 19 | -1 | 0.02 | -23
COc1ccc(-n2c(Cc3cccc([N+](=O)[O-])c3)nc3ccccc3c2=O)cc1 | -34 | -3 | -1 | -0.23 | 9
O=C1NC(=O)C(CCc2ccncc2)(Cc2ccc([N+](=O)[O-])cc2)C(=O)N1 | -29 | -7 | 0 | 0.36 | 2
CC1CC(C)CN(CC(=O)c2ccc(OC(F)F)cc2)C1 (stereo not drawn) | -7 | · | 0 | 2.4 | -1
O=C1/C(=C/c2cccc([N+](=O)[O-])c2)N2CCC1CC2 | -37 | · | 1 | 0.48 | 36*
CCCCCn1c(=O)c(C(=O)Nc2nc(CC(=O)OCC)cs2)c(O)c2ccccc21 | · | 50 | 25* | -0.52 | · | RAM efflux-def=3
Cc1ccc(N2C(=O)NC(=O)/C(=C\C=C\c3ccco3)C2=O)cc1 | · | · | · | 0.18 | ·
CN1CSC(=S)N(C)C1 | 86* | 68* | 0 | -0.19 | -31
CN1/C(=C\C=C\C2=[N+](C)c3ccc4ccccc4c3C2(C)C)C(C)(C)c2ccccc21 | 87* | -151 | -1 | ? | -23
NS(=O)(=O)c1ccc(N=Cc2c(O)n(C3CCCCC3)c(=O)n(C3CCCCC3)c2=O)cc1 | -49 | · | 0 | 0.46 | 33*
COC(=O)c1cccc(N=Cc2c(O)n(Cc3ccc(F)cc3)c(=O)[nH]c2=O)c1 | · | · | · | -0.8 | ·
